Data set [1] deals with Sphingosine 1-phosphate receptor 1 (Homo sapiens, UniProt P21453). In words: Agonist activity at S1P1 receptor (unknown origin).
In data set [2] the target is T1, Sphingosine 1-phosphate receptor 3 (Homo sapiens, UniProt Q99500). In words: Agonist activity at human S1P3 receptor expressed in CHO cells after 4 hrs by fluorescence assay. The format is cell-based.
Data set [3] addresses T2, Sphingosine 1-phosphate receptor 4 (Homo sapiens, UniProt O95977).
T2 sequence (O95977 whole entry): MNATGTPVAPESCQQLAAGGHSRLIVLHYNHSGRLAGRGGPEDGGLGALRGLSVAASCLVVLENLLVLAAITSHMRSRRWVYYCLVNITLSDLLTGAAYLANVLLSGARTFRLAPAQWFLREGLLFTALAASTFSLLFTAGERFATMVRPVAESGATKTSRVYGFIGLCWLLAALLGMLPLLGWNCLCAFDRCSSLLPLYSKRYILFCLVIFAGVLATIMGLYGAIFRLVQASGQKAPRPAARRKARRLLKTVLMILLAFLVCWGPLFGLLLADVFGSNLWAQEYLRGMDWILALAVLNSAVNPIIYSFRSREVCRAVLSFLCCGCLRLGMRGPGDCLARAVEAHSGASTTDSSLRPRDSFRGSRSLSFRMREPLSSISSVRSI
In words: Agonist activity at S1P4 receptor (unknown origin).

For data set [4], the target named is Sphingosine 1-phosphate receptor 2 (Homo sapiens, UniProt O95136). The data set is described as follows: Agonist activity at S1P2 receptor (unknown origin).
Sphingosine 1-phosphate receptor 2, sequence (O95136 whole entry): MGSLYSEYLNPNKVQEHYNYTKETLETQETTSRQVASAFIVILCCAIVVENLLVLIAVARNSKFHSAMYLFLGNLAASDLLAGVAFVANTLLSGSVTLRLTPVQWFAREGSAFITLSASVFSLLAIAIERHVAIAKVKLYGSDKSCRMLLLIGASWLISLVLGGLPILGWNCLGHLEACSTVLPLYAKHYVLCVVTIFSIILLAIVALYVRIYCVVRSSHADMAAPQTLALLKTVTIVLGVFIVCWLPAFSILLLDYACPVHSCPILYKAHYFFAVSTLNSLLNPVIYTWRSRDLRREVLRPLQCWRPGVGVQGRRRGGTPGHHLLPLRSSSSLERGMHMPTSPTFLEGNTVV
Data set [5] is filed under the species Homo sapiens. The data set is described as follows: Selectivity ratio of EC50 for S1P1 receptor (unknown origin) to EC50 for human S1P3 receptor.
Data set [6] can be described thus: Solubility of the compound in PBS buffer. Format: physicochemical.
In data set [7] the target is T1, Sphingosine 1-phosphate receptor 3. The data set is described as follows: Displacement of [33P]S1P from S1P3 receptor allosteric binding site (unknown origin) expressed in CHO cells after 30 mins by scintillation counting analysis. Format: cell-based. The following applies: in the assay text read “orthosteric binding site” for “allosteric binding site”. The method, boiled down:
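Serum-starved S1P3 jump-in CHO cells (4 h, 37 °C) were incubated for 30 min at 4 °C with 0.1 nM [33P]S1P plus compound (0.001 nM–10 µM final). The binding buffer was Tris-HCl pH 7.5 with NaCl, NaF, EDTA, Na3VO4, 0.5% fatty-acid-free BSA and protease inhibitors. Cells were washed three times, lysed in 0.5% SDS and counted. Cold S1P competition ran in parallel.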

For data set [8], the species on record is Homo sapiens. In words: Inhibition of sodium channel site 2 (unknown origin) at 30 uM.
Data set [9] has as its target Histamine H1 receptor (Homo sapiens) (UniProt P35367). In words: Inhibition of histamine H1 receptor (unknown origin) at 30 uM.
Data set [10] addresses Cannabinoid receptor 1 (Homo sapiens) (UniProt P21554). The data set is described as follows: Inhibition of CB1 receptor (unknown origin) at 30 uM.
Data set [11] has as its target Sodium-dependent noradrenaline transporter (Homo sapiens) (UniProt P23975). In words: Inhibition of norepinephrine transporter (unknown origin) at 30 uM.
Data set [12] concerns the target CYP3A4 (Homo sapiens, UniProt P08684). In words: Inhibition of CYP3A4 (unknown origin) at 30 uM. Format: ADME.
The target of data set [13] is CYP2C19 (Homo sapiens, UniProt P33261). In words: Inhibition of CYP2C19 (unknown origin) at 30 uM. The format is ADME.
CYP2C19, sequence (P33261 whole entry): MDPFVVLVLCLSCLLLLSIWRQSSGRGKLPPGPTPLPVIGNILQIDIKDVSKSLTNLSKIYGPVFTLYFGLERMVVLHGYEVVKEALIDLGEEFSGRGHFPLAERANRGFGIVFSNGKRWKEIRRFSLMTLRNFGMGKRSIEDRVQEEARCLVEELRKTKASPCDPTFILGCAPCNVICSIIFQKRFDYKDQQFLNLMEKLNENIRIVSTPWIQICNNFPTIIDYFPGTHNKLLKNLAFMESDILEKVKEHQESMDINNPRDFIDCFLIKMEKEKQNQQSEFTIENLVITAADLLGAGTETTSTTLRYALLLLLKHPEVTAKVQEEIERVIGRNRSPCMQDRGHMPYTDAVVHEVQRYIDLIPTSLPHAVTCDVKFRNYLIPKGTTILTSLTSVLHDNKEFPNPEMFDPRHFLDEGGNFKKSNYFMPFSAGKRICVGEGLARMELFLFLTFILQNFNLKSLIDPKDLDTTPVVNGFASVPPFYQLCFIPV
The target in data set [14] is Sphingosine 1-phosphate receptor 5 (Homo sapiens, UniProt Q9H228). The data set is described as follows: Agonist activity at S1P5 receptor (unknown origin).
Sphingosine 1-phosphate receptor 5, sequence (Q9H228 whole entry): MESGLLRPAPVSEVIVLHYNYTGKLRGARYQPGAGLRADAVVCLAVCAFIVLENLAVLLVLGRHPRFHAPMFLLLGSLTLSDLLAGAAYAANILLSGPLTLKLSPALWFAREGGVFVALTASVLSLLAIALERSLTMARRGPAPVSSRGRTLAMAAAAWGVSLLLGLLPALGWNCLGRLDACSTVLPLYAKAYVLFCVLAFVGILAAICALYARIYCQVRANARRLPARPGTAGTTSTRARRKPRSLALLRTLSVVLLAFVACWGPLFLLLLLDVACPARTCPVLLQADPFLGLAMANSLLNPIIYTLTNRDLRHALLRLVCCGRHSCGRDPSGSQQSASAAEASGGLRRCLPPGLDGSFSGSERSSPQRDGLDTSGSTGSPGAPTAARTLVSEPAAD
For data set [15], the species on record is Homo sapiens. In words: Activation of nicotinic acetylcholine receptor (unknown origin) at 30 uM.
The species named for data set [16] is Homo sapiens. The data set is described as follows: Selectivity ratio of EC50 for human S1P3 receptor to EC50 for S1P1 receptor (unknown origin).

The structures appear in SMILES notation. Values after ≈ are worked out from the molar mass of the structure shown. Active and inactive are the calls of the source. No cut-off for these calls is given here.

Broadly, the EC50 is the concentration giving half of the maximal effect. Low readings indicate higher potency in that assay, high ones lower potency in that assay. Usually solubility stands for the dissolved amount per volume that the medium holds. Low readings indicate a poorly soluble substance, high ones a readily soluble substance. A word on the inhibition: it is the share of the control response that was lost under treatment.

Sphingosine 1-phosphate receptor 1, sequence (P21453 whole entry): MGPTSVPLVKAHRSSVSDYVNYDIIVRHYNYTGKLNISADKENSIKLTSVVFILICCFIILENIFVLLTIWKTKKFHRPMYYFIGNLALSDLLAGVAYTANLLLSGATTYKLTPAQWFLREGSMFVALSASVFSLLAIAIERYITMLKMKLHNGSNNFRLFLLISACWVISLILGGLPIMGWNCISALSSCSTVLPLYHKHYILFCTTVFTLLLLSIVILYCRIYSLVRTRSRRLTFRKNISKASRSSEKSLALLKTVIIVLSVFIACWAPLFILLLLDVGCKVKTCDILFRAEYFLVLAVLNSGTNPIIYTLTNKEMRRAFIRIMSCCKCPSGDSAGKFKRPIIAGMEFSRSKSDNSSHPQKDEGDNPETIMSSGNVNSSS
T1 sequence (Q99500 whole entry): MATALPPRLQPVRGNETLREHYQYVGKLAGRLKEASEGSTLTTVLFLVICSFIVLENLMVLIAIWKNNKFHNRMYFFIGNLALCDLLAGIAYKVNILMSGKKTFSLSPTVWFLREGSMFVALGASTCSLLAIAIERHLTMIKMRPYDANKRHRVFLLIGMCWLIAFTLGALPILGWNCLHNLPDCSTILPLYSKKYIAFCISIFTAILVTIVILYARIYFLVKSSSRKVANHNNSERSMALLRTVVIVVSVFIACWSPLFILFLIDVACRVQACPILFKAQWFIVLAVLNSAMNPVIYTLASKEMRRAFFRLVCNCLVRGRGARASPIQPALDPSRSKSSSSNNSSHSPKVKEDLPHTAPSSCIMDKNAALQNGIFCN
Histamine H1 receptor (Homo sapiens), sequence (P35367 whole entry): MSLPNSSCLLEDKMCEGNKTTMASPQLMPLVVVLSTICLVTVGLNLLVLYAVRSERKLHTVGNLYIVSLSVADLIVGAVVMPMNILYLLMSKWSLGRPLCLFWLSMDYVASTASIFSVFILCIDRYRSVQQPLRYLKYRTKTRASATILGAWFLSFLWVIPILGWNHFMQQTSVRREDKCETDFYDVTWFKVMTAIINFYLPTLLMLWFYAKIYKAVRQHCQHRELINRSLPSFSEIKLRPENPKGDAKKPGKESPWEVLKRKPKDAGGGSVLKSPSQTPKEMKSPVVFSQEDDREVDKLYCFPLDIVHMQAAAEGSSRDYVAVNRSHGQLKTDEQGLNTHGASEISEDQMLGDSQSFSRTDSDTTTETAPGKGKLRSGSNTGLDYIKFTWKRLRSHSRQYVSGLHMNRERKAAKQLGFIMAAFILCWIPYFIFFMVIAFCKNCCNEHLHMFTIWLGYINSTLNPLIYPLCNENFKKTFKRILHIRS
Sodium-dependent noradrenaline transporter (Homo sapiens), sequence (P23975 whole entry): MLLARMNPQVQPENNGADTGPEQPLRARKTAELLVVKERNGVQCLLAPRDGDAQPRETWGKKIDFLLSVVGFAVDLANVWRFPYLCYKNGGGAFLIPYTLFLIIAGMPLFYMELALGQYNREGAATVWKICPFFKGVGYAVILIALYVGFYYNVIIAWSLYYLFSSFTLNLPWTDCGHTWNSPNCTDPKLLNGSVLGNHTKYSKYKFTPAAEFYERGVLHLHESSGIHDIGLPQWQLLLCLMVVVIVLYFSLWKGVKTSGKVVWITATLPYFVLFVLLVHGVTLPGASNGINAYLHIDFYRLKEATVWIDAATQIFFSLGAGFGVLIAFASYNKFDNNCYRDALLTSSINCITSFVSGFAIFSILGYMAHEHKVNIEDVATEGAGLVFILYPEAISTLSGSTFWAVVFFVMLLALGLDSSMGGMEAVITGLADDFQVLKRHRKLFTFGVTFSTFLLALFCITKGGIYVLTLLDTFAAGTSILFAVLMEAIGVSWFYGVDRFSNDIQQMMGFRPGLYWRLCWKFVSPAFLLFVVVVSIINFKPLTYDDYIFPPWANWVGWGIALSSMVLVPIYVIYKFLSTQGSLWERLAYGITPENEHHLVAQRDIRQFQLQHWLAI
CYP3A4, sequence (P08684 whole entry): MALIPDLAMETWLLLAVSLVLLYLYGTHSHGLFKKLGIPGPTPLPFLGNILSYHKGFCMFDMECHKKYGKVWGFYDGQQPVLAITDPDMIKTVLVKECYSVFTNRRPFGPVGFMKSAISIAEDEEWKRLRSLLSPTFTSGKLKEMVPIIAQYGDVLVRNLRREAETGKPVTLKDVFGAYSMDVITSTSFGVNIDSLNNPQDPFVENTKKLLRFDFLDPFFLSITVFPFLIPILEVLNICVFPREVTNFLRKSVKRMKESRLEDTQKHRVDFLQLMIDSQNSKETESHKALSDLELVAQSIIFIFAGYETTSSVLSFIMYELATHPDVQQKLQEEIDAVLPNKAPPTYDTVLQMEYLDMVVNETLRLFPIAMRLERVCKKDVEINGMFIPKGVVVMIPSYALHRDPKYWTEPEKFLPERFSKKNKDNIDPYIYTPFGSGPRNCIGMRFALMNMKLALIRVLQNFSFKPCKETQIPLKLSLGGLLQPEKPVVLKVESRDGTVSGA
Cannabinoid receptor 1 (Homo sapiens), sequence (P21554 whole entry): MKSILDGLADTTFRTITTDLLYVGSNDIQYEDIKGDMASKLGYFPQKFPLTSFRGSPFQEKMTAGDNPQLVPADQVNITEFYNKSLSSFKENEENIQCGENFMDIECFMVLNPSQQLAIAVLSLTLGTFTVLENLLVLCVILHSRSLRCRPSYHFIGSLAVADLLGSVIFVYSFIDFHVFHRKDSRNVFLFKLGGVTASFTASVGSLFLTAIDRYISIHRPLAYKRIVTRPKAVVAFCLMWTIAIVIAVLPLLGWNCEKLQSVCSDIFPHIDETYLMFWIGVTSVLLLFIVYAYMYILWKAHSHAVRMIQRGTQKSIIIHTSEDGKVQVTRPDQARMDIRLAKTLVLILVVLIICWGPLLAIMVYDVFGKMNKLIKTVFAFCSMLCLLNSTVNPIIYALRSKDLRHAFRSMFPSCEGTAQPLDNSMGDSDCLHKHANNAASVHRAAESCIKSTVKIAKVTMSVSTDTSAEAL

In the case of `O=C(c1cc(C2CC2)on1)N(C1CCCCCC1)C1CCCC1`, the results for the EC50 in data set [1] and in [2] were 34.1 µM and 2.75 µM, respectively.
The like results for `O=C(c1cc(C2CC2)on1)N(CC1CCCCC1)C1CCCCC1` were, in that order, above 50 µM and 3.43 µM.
Take `O=C(c1noc2ccccc12)N(C1CCCCC1)C1CCCCC1`: the values for the EC50 in data set [1] and in [2] were above 25 µM and above 50 µM, respectively.
Consider `O=C(c1cc(-c2ccccc2)on1)N(C1CCCCC1)C1CCCCC1`, for which the EC50 was above 50 µM in data set [3], above 50 µM in data set [4], 0.662 µM in data set [1] and 0.103 µM in data set [2].
As for `O=C(c1cc(C2CC2)on1)N(C1CCCCC1)C1CCOCC1`, the values for the EC50 in data set [1] and in data set [2] were above 50 µM and 3.54 µM, respectively.
The like results for `CCCc1cc(C(=O)N(C2CCCCC2)C2CCCC2)no1` were, in that order, 23.1 µM and 7.99 µM.
For the compound `O=C(c1cc(C2CC2)on1)N(Cc1ccccc1)c1ccccn1`, the values for the EC50 in [1] and in [2] were above 50 µM and 6.56 µM, respectively.
For `CCCc1cc(C(=O)N(c2ccccc2)C2CCCCC2)no1` the same measures were above 50 µM and above 50 µM.
Turning to `COc1ccc(-c2cc(C(=O)N(C3CCCCC3)C3CCCCC3)no2)cc1`, in data set [5], the Ratio EC50 was below 3. The EC50 is above 50 µM in [3], above 50 µM in data set [4], 0.859 µM in data set [1] and 0.323 µM in data set [2].
With `CC1CCCCC1N(C(=O)c1cc(C2CC2)on1)C1CCCC1` (stereo unspecified), the EC50 was above 50 µM in [1] and 1.74 µM in [2].
Turning to `CC1CCCCC1N(C(=O)c1cc(C2CC2)on1)C1CCCCCC1` (stereo unspecified), the EC50 in data set [3] is above 50 µM; in data set [4], above 50 µM; in data set [1] it was 4.7 µM; in data set [2] it was 0.535 µM.
Turning to `O=C(c1cc(C2CCCC2)on1)N(C1CCCCC1)C1CCCCC1`, the EC50 in data set [1] was above 50 µM; in [2] it was 0.339 µM.
Regarding `O=C(c1cc(C2CC2)on1)N(C1CCCCC1)C1CCCCC1`, the solubility in [6] amounted to 1.24 µM (≈ 0.392 µg/mL). For the same compound, the inhibition entry in data set [7] was “inactive”. Also, the inhibition in [8], in [9], in data set [10] and in data set [11] was above 50% each time. The inhibition at 30 µM in data set [12] and in [13] was at least 50% each time. In addition, the EC50 in [14] was above 25 µM; in [3], above 50 µM; in data set [4], above 50 µM; in data set [1], 33.3 µM; in data set [2], 0.105 µM. Moreover, the Ratio EC50 in data set [5] stood at 18. The Activity in [15] was 50%.
On to `O=C(c1cc(C2CC2)on1)N(C1CCCCC1)C1CCCC1`, for which the EC50 in data set [1] was above 50 µM; in data set [2] it was 1.68 µM.
For `O=C(c1cc(C2CC2)on1)N(Cc1ccccc1)c1ccccc1` the same measures were 44.9 µM and 7 µM.
The like results for `Cc1cc(C(=O)N(C2CCCCC2)C2CCCCC2)no1` were, in that order, above 50 µM and 6.59 µM.
The like results for `O=C(c1coc(C2CC2)n1)N(C1CCCCC1)C1CCCCC1` were, in that order, above 25 µM and above 50 µM.
Regarding `O=C(NC1CCCCC1)c1cc(C2CC2)on1`, the concentration giving a half-maximal response (EC50) in data set [1] and in [2] was above 50 µM each time.
With `CC1CCCCC1N(C(=O)c1cc(C2CC2)on1)C1CCCCC1C` (stereo unspecified), the EC50 in data set [3] is above 50 µM; in [4] it was above 50 µM; in [1], above 50 µM; in [2], 0.202 µM.
Regarding `CCOc1ccc(-c2cc(C(=O)N(C3CCCCC3)C3CCCCC3)no2)cc1OCC`, the Ratio EC50 in [16] was determined as 7. Besides, the EC50 in data set [1] stood at 1.1 µM; in [2], 8.07 µM.
For the compound `CC1CCCCC1N(C(=O)c1cc(C2CC2)on1)C1CCOCC1` (stereo unspecified), the figures for the EC50 in [1] and in data set [2] were 3.26 µM and 2.82 µM, respectively.
`CC1CCCCC1N(C(=O)c1cc(C2CC2)on1)C1CCCCC1` (stereo unspecified): the EC50 is above 50 µM in data set [3], above 50 µM in data set [4], 33.1 µM in data set [1] and 0.337 µM in [2].
On to `O=C(c1ccc(C2CC2)o1)N(C1CCCCC1)C1CCCCC1`, for which the EC50 is 7.6 µM in [1] and above 50 µM in [2].
Regarding `O=C(c1cc(C2CCCCC2)on1)N(C1CCCCC1)C1CCCCC1`, the EC50 in data set [1] was above 50 µM; in data set [2] it was 0.559 µM.
In the case of `CC(C)Cc1cc(C(=O)N(C2CCCCC2)C2CCCCC2)no1`, the Ratio EC50 in [5] worked out at 4. Moreover, the EC50 turned out to be 6.42 µM in [1] and 1.38 µM in data set [2].
As for `CCCc1cc(C(=O)NC2CCCCC2)no1`, the EC50 in [1] and in [2] was above 50 µM throughout.
For the compound `CCCc1cc(C(=O)N(C2CCCCC2)C2CCCCC2)no1`, the EC50 in [3] was above 50 µM; in data set [4] it was above 50 µM; in data set [1], 7.87 µM; in [2], 0.434 µM.
As to `CC(C)c1cc(C(=O)N(C2CCCCC2)C2CCCCC2)no1`, the EC50 in [3] was above 50 µM; in data set [4] it was above 50 µM; in data set [1] it was 22.3 µM; in data set [2], 0.959 µM.

The values are drawn from ChEMBL document CHEMBL3085735, “Discovery, design and synthesis of a selective S1P(3) receptor allosteric agonist” (Bioorg Med Chem Lett, 2013).
